This passage reports Ki results from ChEMBL document CHEMBL4680371, “Design and Structure-Activity Relationship of a Potent Furin Inhibitor Derived from Influenza Hemagglutinin” (ACS Med Chem Lett, 2021).

Where a SMILES comes first, the peptide text is derived from it.

Furin, sequence (P09958 whole entry): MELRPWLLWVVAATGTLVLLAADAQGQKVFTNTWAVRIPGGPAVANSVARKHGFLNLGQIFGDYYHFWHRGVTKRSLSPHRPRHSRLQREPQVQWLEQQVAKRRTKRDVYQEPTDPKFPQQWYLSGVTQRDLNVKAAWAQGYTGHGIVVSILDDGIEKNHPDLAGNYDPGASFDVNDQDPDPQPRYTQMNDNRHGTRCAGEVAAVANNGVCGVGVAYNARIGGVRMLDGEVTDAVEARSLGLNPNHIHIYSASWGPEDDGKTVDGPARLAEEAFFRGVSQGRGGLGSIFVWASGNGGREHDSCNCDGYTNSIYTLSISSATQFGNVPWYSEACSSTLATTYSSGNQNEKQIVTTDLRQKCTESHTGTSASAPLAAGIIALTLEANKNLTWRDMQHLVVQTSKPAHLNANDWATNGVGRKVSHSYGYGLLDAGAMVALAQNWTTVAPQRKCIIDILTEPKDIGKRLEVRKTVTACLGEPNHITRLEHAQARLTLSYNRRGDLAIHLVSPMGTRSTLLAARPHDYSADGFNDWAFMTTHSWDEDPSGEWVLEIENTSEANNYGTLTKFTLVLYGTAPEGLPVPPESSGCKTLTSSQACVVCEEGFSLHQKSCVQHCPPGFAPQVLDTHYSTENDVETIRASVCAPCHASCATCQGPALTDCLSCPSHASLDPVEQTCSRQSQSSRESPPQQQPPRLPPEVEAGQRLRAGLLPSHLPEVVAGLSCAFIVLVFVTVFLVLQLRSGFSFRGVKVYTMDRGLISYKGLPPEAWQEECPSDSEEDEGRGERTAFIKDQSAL

This assay deals with Furin (Homo sapiens, UniProt P09958). The assay is described as follows: Inhibition of recombinant soluble human furin using pyroGlu-Arg-Thr-Lys-Arg-methyl-coumaryl-7-amide as substrate measured after 1 hr. The procedure, abridged:
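Soluble human recombinant furin was tested in a competitive kinetic assay. Ki is reported as the mean ± SD of at least two independent experiments.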
A word on the Ki: it is a measure of affinity in units of concentration, obtained from inhibition or displacement. In the case of `CC(=O)N[C@@H](CCCNC(=N)N)C(=O)N[C@@H](CCC(N)=O)C(=O)N[C@@H](CCCNC(=N)N)C(=O)N[C@@H](CCCNC(=N)N)C(=O)N[C@@H](CCCNC(=N)N)C(=O)N[C@@H](CCCCN)C(=O)N[C@@H](CCCCN)C(=O)N[C@@H](CCCNC(=N)N)C(=O)N[C@H](C(N)=O)[C@@H](C)O`, the Ki was determined as 19 nM. For the compound `CC(=O)N[C@@H](CCCNC(=N)N)C(=O)N[C@@H](C)C(=O)N[C@@H](CCCNC(=N)N)C(=O)N[C@H](C(=O)N[C@@H](CCCNC(=N)N)C(=O)N[C@@H](CCCCN)C(=O)N[C@@H](CCCCN)C(=O)N[C@@H](CCCNC(=N)N)C(=O)N[C@H](C(N)=O)[C@@H](C)O)[C@@H](C)O`, the Ki came to 8 nM. Turning to `CC(=O)N[C@@H](CCCNC(=N)N)C(=O)N[C@@H](CCCNC(=N)N)C(=O)N[C@@H](CCCNC(=N)N)C(=O)N[C@@H](CCCNC(=N)N)C(=O)N[C@@H](CCCNC(=N)N)C(=O)N[C@@H](CCCCN)C(=O)N[C@@H](CCCCN)C(=O)N[C@@H](CCCNC(=N)N)C(=O)N[C@H](C(N)=O)[C@@H](C)O`, the Ki amounted to 23 nM.

Regarding `CC(=O)N[C@@H](CCCNC(=N)N)C(=O)N[C@@H](C)C(=O)N[C@@H](Cc1c[nH]cn1)C(=O)N[C@@H](CCCNC(=N)N)C(=O)N[C@@H](CCCNC(=N)N)C(=O)N[C@@H](CCCCN)C(=O)N[C@@H](CCCCN)C(=O)N[C@@H](CCCNC(=N)N)C(=O)N[C@H](C(N)=O)[C@@H](C)O`, the Ki was 25 nM. Consider `CC(=O)N[C@@H](CCCNC(=N)N)C(=O)N[C@@H](C)C(=O)N[C@@H](CCCNC(=N)N)C(=O)N[C@@H](CCC(N)=O)C(=O)N[C@@H](CCCNC(=N)N)C(=O)N[C@@H](CCCCN)C(=O)N[C@@H](CCCCN)C(=O)N[C@@H](CCCNC(=N)N)C(=O)N[C@H](C(N)=O)[C@@H](C)O`, for which the Ki was 19 nM.

Regarding `CC(=O)N[C@@H](CCCNC(=N)N)C(=O)N[C@@H](C)C(=O)N[C@H](C(=O)N[C@@H](CCCNC(=N)N)C(=O)N[C@@H](CCCNC(=N)N)C(=O)N[C@@H](CCCCN)C(=O)N[C@@H](CCCCN)C(=O)N[C@@H](CCCNC(=N)N)C(=O)N[C@H](C(N)=O)[C@@H](C)O)C(C)C`, the Ki worked out at 21 nM.

On to `CC(=O)N[C@@H](CCCNC(=N)N)C(=O)NCC(=O)N[C@@H](CCCNC(=N)N)C(=O)N[C@@H](CCCNC(=N)N)C(=O)N[C@@H](CCCNC(=N)N)C(=O)N[C@@H](CCCCN)C(=O)N[C@@H](CCCCN)C(=O)N[C@@H](CCCNC(=N)N)C(=O)N[C@H](C(N)=O)[C@@H](C)O`, for which the Ki was 17 nM.

In the case of `CC(=O)N[C@@H](CO)C(=O)N[C@@H](C)C(=O)N[C@@H](CCCNC(=N)N)C(=O)N[C@@H](CCCNC(=N)N)C(=O)N[C@@H](CCCNC(=N)N)C(=O)N[C@@H](CCCCN)C(=O)N[C@@H](CCCCN)C(=O)N[C@@H](CCCNC(=N)N)C(=O)N[C@H](C(N)=O)[C@@H](C)O`, the Ki is 11 nM.

Regarding `CC(=O)N1CCC[C@@H]1C(=O)N[C@@H](C)C(=O)N[C@@H](CCCNC(=N)N)C(=O)N[C@@H](CCCNC(=N)N)C(=O)N[C@@H](CCCNC(=N)N)C(=O)N[C@@H](CCCCN)C(=O)N[C@@H](CCCCN)C(=O)N[C@@H](CCCNC(=N)N)C(=O)N[C@H](C(N)=O)[C@@H](C)O`, the Ki is 13 nM. Next, `CC[C@H](C)[C@H](NC(=O)[C@H](CCCNC(=N)N)NC(=O)[C@H](C)NC(=O)[C@H](CO)NC(C)=O)C(=O)N[C@@H](CCCNC(=N)N)C(=O)N[C@@H](CCCCN)C(=O)N[C@@H](CCCCN)C(=O)N[C@@H](CCCNC(=N)N)C(=O)N[C@H](C(N)=O)[C@@H](C)O` (Ac-SARIRKKRT-NH2): 8 nM; `CC(=O)N[C@@H](CCCNC(=N)N)C(=O)N[C@@H](C)C(=O)N[C@@H](CCCNC(=N)N)C(=O)NC(C)(C)C(=O)N[C@@H](CCCNC(=N)N)C(=O)N[C@@H](CCCCN)C(=O)N[C@@H](CCCCN)C(=O)N[C@@H](CCCNC(=N)N)C(=O)N[C@H](C(N)=O)[C@@H](C)O`: 34 nM; `CC(=O)N[C@@H](CCC(N)=O)C(=O)N[C@@H](C)C(=O)N[C@@H](CCCNC(=N)N)C(=O)N[C@@H](CCCNC(=N)N)C(=O)N[C@@H](CCCNC(=N)N)C(=O)N[C@@H](CCCCN)C(=O)N[C@@H](CCCCN)C(=O)N[C@@H](CCCNC(=N)N)C(=O)N[C@H](C(N)=O)[C@@H](C)O`: 10 nM. Consider `CC(=O)N[C@@H](CCCNC(=N)N)C(=O)N[C@@H](C)C(=O)N[C@@H](C)C(=O)N[C@@H](CCCNC(=N)N)C(=O)N[C@@H](CCCNC(=N)N)C(=O)N[C@@H](CCCCN)C(=O)N[C@@H](CCCCN)C(=O)N[C@@H](CCCNC(=N)N)C(=O)N[C@H](C(N)=O)[C@@H](C)O`, for which the Ki was found to be 23 nM.

In the case of `CC(=O)N[C@@H](Cc1c[nH]cn1)C(=O)N[C@@H](C)C(=O)N[C@@H](CCCNC(=N)N)C(=O)N[C@@H](CCCNC(=N)N)C(=O)N[C@@H](CCCNC(=N)N)C(=O)N[C@@H](CCCCN)C(=O)N[C@@H](CCCCN)C(=O)N[C@@H](CCCNC(=N)N)C(=O)N[C@H](C(N)=O)[C@@H](C)O`, the Ki worked out at 12 nM. `CC(=O)N[C@H](CO)C(=O)N[C@@H](C)C(=O)N[C@@H](CCCNC(=N)N)C(=O)N[C@@H](CCCNC(=N)N)C(=O)N[C@@H](CCCNC(=N)N)C(=O)N[C@@H](CCCCN)C(=O)N[C@@H](CCCCN)C(=O)N[C@@H](CCCNC(=N)N)C(=O)N[C@H](C(N)=O)[C@@H](C)O`: the Ki turned out to be 11 nM.

In the case of `CC(=O)N[C@@H](CCCCN)C(=O)N[C@@H](C)C(=O)N[C@@H](CCCNC(=N)N)C(=O)N[C@@H](CCCNC(=N)N)C(=O)N[C@@H](CCCNC(=N)N)C(=O)N[C@@H](CCCCN)C(=O)N[C@@H](CCCCN)C(=O)N[C@@H](CCCNC(=N)N)C(=O)N[C@H](C(N)=O)[C@@H](C)O`, the Ki turned out to be 13 nM. As to `CC(=O)N[C@@H](CCCNC(=N)N)C(=O)N[C@@H](C)C(=O)N[C@@H](CCCNC(=N)N)C(=O)N[C@H](C(=O)N[C@@H](CCCNC(=N)N)C(=O)N[C@@H](CCCCN)C(=O)N[C@@H](CCCCN)C(=O)N[C@@H](CCCNC(=N)N)C(=O)N[C@H](C(N)=O)[C@@H](C)O)C(C)(C)C`, the Ki was 16 nM. Take `CC[C@H](NC(=O)[C@H](CCCNC(=N)N)NC(=O)[C@H](C)NC(=O)[C@@H](CO)NC(C)=O)C(=O)N[C@@H](CCCNC(=N)N)C(=O)N[C@@H](CCCCN)C(=O)N[C@@H](CCCCN)C(=O)N[C@@H](CCCNC(=N)N)C(=O)N[C@H](C(N)=O)[C@@H](C)O`: the Ki worked out at 15 nM. For `CC(=O)N[C@@H](CCCNC(=N)N)C(=O)N[C@@H](C)C(=O)N[C@@H](CCC(N)=O)C(=O)N[C@@H](CCCNC(=N)N)C(=O)N[C@@H](CCCNC(=N)N)C(=O)N[C@@H](CCCCN)C(=O)N[C@@H](CCCCN)C(=O)N[C@@H](CCCNC(=N)N)C(=O)N[C@H](C(N)=O)[C@@H](C)O`, the Ki turned out to be 20 nM.

As to `CC(=O)N[C@@H](CCCNC(=N)N)C(=O)N[C@@H](C)C(=O)NCC(=O)N[C@@H](CCCNC(=N)N)C(=O)N[C@@H](CCCNC(=N)N)C(=O)N[C@@H](CCCCN)C(=O)N[C@@H](CCCCN)C(=O)N[C@@H](CCCNC(=N)N)C(=O)N[C@H](C(N)=O)[C@@H](C)O`, the Ki was determined as 35 nM. Next, `CC(=O)N[C@@H](CCCNC(=N)N)C(=O)N[C@@H](C)C(=O)N[C@@H](CCCNC(=N)N)C(=O)N1CCC[C@H]1C(=O)N[C@@H](CCCNC(=N)N)C(=O)N[C@@H](CCCCN)C(=O)N[C@@H](CCCCN)C(=O)N[C@@H](CCCNC(=N)N)C(=O)N[C@H](C(N)=O)[C@@H](C)O`: 8 nM. In the case of `CC[C@H](C)[C@H](NC(=O)[C@H](CCCNC(=N)N)NC(=O)[C@H](C)NC(=O)[C@H](CCC(N)=O)NC(C)=O)C(=O)N[C@@H](CCCNC(=N)N)C(=O)N[C@@H](CCCCN)C(=O)N[C@@H](CCCCN)C(=O)N[C@@H](CCCNC(=N)N)C(=O)N[C@H](C(N)=O)[C@@H](C)O` (Ac-QARIRKKRT-NH2) it was 9 nM.
